Data published in article PMC11486593 (Biochimica et biophysica acta. General subjects, 2024).

Tests used:
[1] = system: C3H10T1/2 cells; test: Induction of AP activity in C3H10T1/2 cells by agonists; type: cell-based, murine; conditions: read-out: EC50 for induction of AP activity, 5 days
Outline: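 C3H10T1/2 murine embryonic fibroblasts are cultured for 24 h, then exposed to varying concentrations of ShhN protein or SAG for 5 days. Alkaline phosphatase induction is read as the activation marker, and EC50 is fitted by non-linear regression. A ShhN dose-response curve is run on every plate as an internal control.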

[2] = system: SAG-induced AP activity in C3H10T1/2 cells; test: C3H10T1/2 cell-based assay, inhibition of SAG-induced alkaline phosphatase; design: species or system murine; conditions: for Inhibition of SAG-induced AP: C3H10T1/2 cells, SAG at EC50 (100 nM), 5 days; for Cytotoxicity in C3H10T1/2 cells: inferred from lack of effect in the SAG induction assay
Outline: (§1)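 C3H10T1/2 murine embryonic fibroblasts, stimulated for 5 days with an agonist at its EC50 (human ShhN N-terminal domain, residues 24–197, at 2 μg/ml; or Smoothened agonist SAG at 100 nM), with or without the test compound in dose response. Alkaline phosphatase activity is measured as the marker of pathway activation. IC50 is obtained by non-linear regression.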

[3] = target: ShhN protein (Homo sapiens, UniProt Q15465); test: Protein thermal shift assay; type: binding; conditions: ShhN 1–2 μM; compounds 1.56 to 50 μM
Sequence of ShhN protein (Q15465 24-197): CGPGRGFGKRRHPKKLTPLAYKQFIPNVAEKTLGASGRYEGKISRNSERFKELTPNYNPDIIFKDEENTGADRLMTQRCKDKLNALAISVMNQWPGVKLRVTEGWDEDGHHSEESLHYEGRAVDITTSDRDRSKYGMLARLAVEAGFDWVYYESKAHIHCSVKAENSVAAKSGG
Outline: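 Differential scanning fluorimetry uses human ShhN (residues 24–197, 1–2 μM final) mixed with the kit's thermal shift buffer and dye, held on ice, with or without the test compound at 1.56–50 μM. Melt runs at a continuous ramp of […] from 25°C to 97.5°C. ΔTm is the difference in transition midpoint with versus without compound.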

[4] = system: ShhN-induced Gli1 and Ptch1 mRNA in C3H10T1/2 cells; test: qRT-PCR for Gli1 and Ptch1 in C3H10T1/2 cells, ShhN-mediated induction; type: cell-based, mouse; conditions: 5 days; for Decrease of ShhN-mediated induction of Gli1 and Ptch1 compared to ShhN treatment alone: 50 μM compound; for Inhibition of ShhN-induced GLI1 and Ptch1 mRNA: 50 μM for compounds 4, 21 and 24, 10 μM for robotnikinin
[5] = system: SAG-induced Gli1 and Ptch1 mRNA in C3H10T1/2 cells; test: qRT-PCR for Gli1 and Ptch1 in C3H10T1/2 cells, SAG-mediated induction; type: cell-based, mouse; conditions: 5 days, 50 μM for compounds 4, 21 and 24, 10 μM for robotnikinin
[6] = system: ShhN-induced AP activity in C3H10T1/2 cells; test: C3H10T1/2 cell-based assay, inhibition of ShhN-induced alkaline phosphatase; design: species or system murine; conditions: dose response, 5 days
Outline: as §1

[7] = target: ShhN/heparin binding (Homo sapiens, UniProt Q15465); test: Solid-phase ShhN/heparin binding assay; conditions: for ShhN/flu-heparin binding IC50 of known compounds: compounds known to bind Shh, heparin binding domains or heparin, Fig. 3B
Sequence of ShhN/heparin binding (Q15465 24-197): as above

SMILES | Inhibition of SAG-induced AP [2] | Tm shift (ΔTm) on binding to ShhN [3] [°C] | Inhibition of ShhN-induced GLI1 and Ptch1 mRNA [4] | Inhibition of SAG-induced GLI1 and Ptch1 mRNA [5] | further results
CNC1CCC(N(Cc2cccc(-c3ccncc3)c2)C(=O)c2sc3ccccc3c2Cl)CC1 (centres unmarked) [SAG] | – | – | – | – | EC50 [1]: 0.1 µM
O=C(NCCNC1CCCC1)c1cccs1 [Compound 24, N-[2-(Cyclopentylamino)ethyl] thiophene-2-carboxamide] | not SAG induction of AP | 0.85 | significantly blocked | did not decrease | Cytotoxicity in C3H10T1/2 cells [2]: not cytotoxic; Decrease of ShhN-mediated induction of Gli1 and Ptch1 compared to ShhN treatment alone [4]: 6–7 fold
O=C(C[C@@H]1C/C=C/CCC(=O)O[C@H](c2ccccc2)CNC1=O)NCc1ccc(Cl)cc1 [Robotnikinin, reference compound] | not SAG-mediated AP induction | 0.85 | blocked | did not block | Block of ShhN-mediated AP induction [6]: able to block ShhN-; ShhN/flu-heparin binding IC50 of known compounds [7]: did not block binding
CCc1ccc(C2=C/C(=C/c3ccco3)C(=O)O2)cc1 [Compound 4, (3Z)-5-(4-Ethylphenyl)-3-(furan-2-ylmethylidene) furan-2-one] | not SAG induction of AP | 1.58 | significantly blocked | did not decrease | Cytotoxicity in C3H10T1/2 cells [2]: not cytotoxic; Decrease of ShhN-mediated induction of Gli1 and Ptch1 compared to ShhN treatment alone [4]: 6–7 fold
Cc1ccc(C(=O)Nc2ccc(S(=O)(=O)O)c3cc(S(=O)(=O)O)cc(S(=O)(=O)O)c23)cc1NC(=O)c1cccc(NC(=O)Nc2cccc(C(=O)Nc3cc(C(=O)Nc4ccc(S(=O)(=O)O)c5cc(S(=O)(=O)O)cc(S(=O)(=O)O)c45)ccc3C)c2)c1 [Suramin, reference compound] | – | 0.73 | – | – | Block of ShhN-mediated AP induction [6]: blocked
Cc1cc(N)c2cc(NC(=O)Nc3ccc4nc(C)cc(N)c4c3)ccc2n1 [surfen, Surfen] | – | – | – | – | ShhN/flu-heparin binding IC50 of known compounds [7]: did not block binding
O=C1NC(=S)N(c2ccc(F)cc2)C(=O)C1=Cc1ccco1 [Compound 7, 1-(4-Fluoro-phenyl)-5-furan-2-ylmethylene-2-thioxo-dihydro-pyrimidine-4,6-dione] | – | – | – | – | IC50 [7]: 17.5 µM
